Most compounds without a hit are left out; they make up all but 2.1% or so of the library.
MsrA inhibitor: bovine MsrA enzyme inhibitors, primary screen, biochemical, absorbance, HTS. Methionine sulfoxide reductase A (Bos taurus). purified bovine MsrA, absorbance read-out. inhibition, % at 15.5 µM. actives 0.75% (n = 360,000). AID 651718, 2012
PKA-R1A activ: activators of PKA-R1A holoenzyme, primary screen, biochemical, fluorescence polarization, Cy5-IP20, bovine R1A, mouse PKAc. cAMP-dependent protein kinase type I-alpha regulatory subunit (Bos taurus) + …. PKA-R1A dissociation; scaled: DMSO 0%, 113 µM cGMP 100%. actives 0.083% (n = 340,000). activation, % at 11.4 µM. AID 504707, 2011;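 active = percent activation above the mean of all tested compounds plus 3 SD, cut at about 19% in these data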;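 also: higher means more PKAc released from R1A so a rise in polarization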
PKA-R2B activ: activators of PKA-R2B holoenzyme, primary screen, biochemical, fluorescence polarization, Cy5-IP20, human; cAMP-dependent protein kinase catalytic subunit beta (Homo sapiens) + cAMP-dependent …; PKA-R2B holoenzyme dissociation; R2B truncated from residue 108, S112A mutant; 0% DMSO only, 100% 113 µM cGMP; activation, % at 11.4 µM; actives 0.079% (n = 340,000); AID 504700, 2011;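 active = activation above a cutoff set at the mean over all compounds plus 3 SD, cut at about 18% in these data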;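 also: higher means more holoenzyme dissociation and a rise in polarization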
Target sequence (P31323 whole entry, looked up, other chains not shown, the tested form may be a part): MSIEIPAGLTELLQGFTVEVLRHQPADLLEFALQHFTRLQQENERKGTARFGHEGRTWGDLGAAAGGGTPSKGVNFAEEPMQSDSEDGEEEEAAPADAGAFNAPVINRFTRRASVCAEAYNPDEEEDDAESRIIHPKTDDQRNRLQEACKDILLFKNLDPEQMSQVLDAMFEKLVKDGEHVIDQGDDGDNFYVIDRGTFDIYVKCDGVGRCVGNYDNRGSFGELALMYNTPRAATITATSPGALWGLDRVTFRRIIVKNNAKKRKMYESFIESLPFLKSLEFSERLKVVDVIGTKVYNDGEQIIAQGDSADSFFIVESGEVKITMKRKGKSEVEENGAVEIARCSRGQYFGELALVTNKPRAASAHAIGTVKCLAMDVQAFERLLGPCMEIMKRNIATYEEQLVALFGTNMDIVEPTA
IMP-1 inh: IMP-1 metallo-beta-lactamase inhibitors, primary screen, biochemical, epi-absorbance readout, Pseudomonas aeruginosa enzyme; metallo-beta-lactamase IMP-1 (Pseudomonas aeruginosa); purified IMP-1, nitrocefin hydrolysis, epi-absorbance fluorescence; inhibition, % at 5.6 µM; actives 0.45% (n = 290,000); AID 1556, 2009;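 active = inhibition above the mean plus 3 SD of all compounds in the same screening run, cut at about 4.5% in these data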
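System: Purified recombinant IMP-1 metallo-beta-lactamase enzyme | Measured by: Fluorescence quenching readout, ex 480/em 530 nm | Replication: Singlicate | Incubation: 15 min preincubation plus 25 min reaction at 25 °C | Evaluation: Percent inhibition from optical density relative to buffer-blank wells | Benchmarks: DMSO with and without IMP-1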
bovine MsrA act: bovine MsrA enzyme activators, primary screen, biochemical, absorbance, HTS; AID 602163, 2012; Methionine sulfoxide reductase A (Bos taurus); purified bovine MsrA, absorbance read-out; activation, % at 10.6 µM; actives 0.3% (n = 360,000); in the data active = activation above about 7.5%
VIM-2 inh: VIM-2 metallo-beta-lactamase inhibitors, primary screen, biochemical, epi-absorbance readout, Pseudomonas aeruginosa enzyme. inhibition, % at 5.6 µM. purified VIM-2, nitrocefin hydrolysis, epi-absorbance fluorescence. actives 0.89% (n = 290,000);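 active = inhibition above the mean of all tested compounds plus 3 SD, cutoff set per screening run, cut at about 7.5% in these data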;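 also: red hydrolysis product quenches plate fluorescence so inhibitors raise well fluorescence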
MsrA conf: bovine MsrA inhibitors, retest, confirmation, biochemical, absorbance, HTS; inhibition, % at 15.5 µM; purified bovine MsrA, absorbance read-out; actives 41% (n = 2,300); AID 651822, 2012; shares compounds with MsrA inhibitor;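 also: coupled to thioredoxin reductase with NADPH and selenocystamine and DMSO as substrate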
Of the large screens only hits and unclear results are named; the others gave an inactive call (follow-up assays come after a bar, where shown). Rule as the data show it, unless noted: active = inhibition above about 4.5%; inactive = the rest.

CCc1nnc(NC(=O)c2ccncc2)s1	MsrA inhibitor 5.6 | MsrA conf inactive
CSc1ccc(/C=N/NC(=O)c2ccc3nc[nH]c3c2)cc1	MsrA inhibitor 5.1 (no result: IMP-1 inh, VIM-2 inh) | MsrA conf 6.1
O=C1C(=O)c2c(C(=O)c3ccccc3)coc2-c2ccccc21	none
Cc1ccn2c(C(=O)N/N=C\c3cccs3)c(C)nc2c1	MsrA inhibitor 7.4 | MsrA conf 5.8
CC1CCc2sc(C(=O)NNC(=S)NC3CC3)cc2C1 (stereo unspecified)	none
CCOc1ccc(Nc2cc(C)c3ccccc3n2)cc1	none
COc1ccc(NC(=O)C2CC(=O)N/C(=N/N=C/c3ccco3)S2)cc1 (stereo unspecified)	MsrA inhibitor 5.1 (no result: PKA-R1A activ, PKA-R2B activ) | MsrA conf 5.1
O=C1CN(Cc2cc(=O)oc3cc4c(cc23)CCC4)CCN1	none
COc1ccc(-c2cc(C(F)(F)F)nc(N3CCOCC3)n2)cc1OC	none
Cc1c(C)c2cc(Cl)c(O)c(CN(C)C)c2oc1=O	none
COc1ccc(-c2cc(-c3ccccc3)nc(=O)[nH]2)cc1	MsrA inhibitor 5.3 | MsrA conf inactive
CCN(CC)CCNc1nc2c(c(=O)n(C)c(=O)n2C)n1C/C=C(/C)Cl	none
Cc1[nH]c(C(=O)N/N=C/c2ccc(C(=O)O)cc2)c(C)c1C(=O)N/N=C/c1ccc(C(=O)O)cc1	MsrA inhibitor 9.9 | MsrA conf 9.4
CCC(C(=O)n1cccc1C#N)c1ccccc1C (stereo unspecified)	none (no result: IMP-1 inh, VIM-2 inh)
Cc1ccc(S(=O)(=O)c2cc3c(=O)n4ccccc4nc3n(C)c2=N)cc1C	none
CC(=O)c1cnc(Nc2cccc(Cl)c2Cl)s1	MsrA inhibitor 4.8 | MsrA conf inactive
Cc1ccc(-c2c(C)cc3oc(=O)cc(-c4ccccc4)c3c2C)cc1	none (no result: IMP-1 inh, VIM-2 inh)
COc1cc(C(=O)NCc2ccccc2Cl)ccc1OCC(=O)N1CCOCC1	none (no result: IMP-1 inh, VIM-2 inh)
CC(C)C[C@@H]1COc2cc(F)ccc2S(=O)(=O)N1	none (no result: PKA-R1A activ, PKA-R2B activ, IMP-1 inh, bovine MsrA act, VIM-2 inh)
c1ccc(-n2cc(CNCCc3cscn3)c(-c3ccc4c(c3)OCO4)n2)cc1	MsrA inhibitor 6.3 | MsrA conf inactive
N#CC1=C(N)Oc2ccc3ccccc3c2C1c1cccnc1 (stereo unspecified)	MsrA inhibitor 6.6 | MsrA conf inactive
O=C(N/N=C/c1cn(-c2cccs2)nc1-c1ccccc1)c1ccccc1O	MsrA inhibitor 5.5 | MsrA conf inactive
CCOC(=O)c1ccc2c(c1)n(CC)c(C)[n+]2CC	none
CCCCc1cc(=O)oc2c(CN(C)C)c(O)c(Cl)cc12	MsrA inhibitor 5.0 | MsrA conf inactive
CC(=O)N(C)c1ccc(N=Nc2ccc3ncccc3c2)cc1	MsrA inhibitor 5.3 (no result: IMP-1 inh, VIM-2 inh) | MsrA conf 4.9
O=c1nccc(N/N=C/c2cccc(O)c2)[nH]1	MsrA inhibitor 6.8 | MsrA conf inactive
Cc1ccc(NC(=O)Cn2nc(C(=O)O)c3ccccc3c2=O)c([N+](=O)[O-])c1	none
O=C(O)/C=C/c1ccc(-c2cccc(C(F)(F)F)c2)o1	MsrA inhibitor 6.0 | MsrA conf inactive
CSc1ccc(Cl)c(C(=O)OCC(=O)N2CCN(c3ccccc3)CC2)c1	none (no result: IMP-1 inh, VIM-2 inh)

Source: PubChem (The Scripps Research Institute Molecular Screening Center)
